# Most compounds without a hit are left out; they make up all but 3.9% or so of the library.
# Jurkat NFkB inh: lowers PMA/ionomycin-induced NF-kB signal in Jurkat cells. 330,000 tested, 0.53% active. PMA/ionomycin-induced NF-kB luciferase reporter, luminescence. inhibition, % at 4 µM; in the data active = inhibition above about 50%
# XBP1 UPR activ: adaptive UPR (XBP1) activation; CHO-XBP1 luciferase reporter, IRE1-XBP1 UPR activation, luminescence; percent of tunicamycin response, DMSO as zero; activation, % at 20 µM; 330,000 tested, 0.33% active;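 active = versus positive control, 20 µM dose yields 30% or more activation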;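 note: 100% = tunicamycin at 10 µg/mL and 0% = DMSO only wells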
#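 Signal: luciferase luminescence; Assay system: CHO-XBP1 luciferase reporter cells; Amount: one thousand reporter cells per well; Dosing: 20 µM single concentration, DMSO 1%; Benchmarks: high control tunicamycin 10 µg/mL final, low control DMSO vehicle only; Schedule: 6 h compound exposure at 37 °C, 5% CO2; Evaluation: percent activation relative to tunicamycin reference.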
# Gli-Sufu block: Gli-Sufu pathway antagonism | Sufu-KO-LIGHT fibroblasts, Gli luciferase reporter luminescence | inhibition, % at 5 µM | 340,000 tested, 0.74% active | AID 588413;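 active = inhibition above about 55%, limit read from the data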;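 note: 0% = DMSO-treated cells and 100% = wells with medium but no cells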
# UPR CHOP act: activators of apoptotic arm of unfolded protein response (CHOP); CHO-CHOP luciferase reporter, UPR activation, luminescence; percent of tunicamycin response over DMSO baseline; activation, % at 10 µM; 330,000 tested, 0.34% active; AID 449763;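 active = at 10 µM dose, activation of 40% or more, normalized to positive control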;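 note: 100% = tunicamycin at 10 µg/mL and 0% = DMSO alone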
#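 Test system: CHO-CHOP cells, stable luciferase reporter of PERK-eIF2a-CHOP signalling | Quantity: 500 CHO-CHOP cells per well | Buffer or medium: F12 plus 10% serum | Compound dosing: 10 µM single point, 0.5% DMSO | Schedule: 6 h compound treatment, 37 °C | Signal: Luciferase luminescence | Control set: Tunicamycin high control, DMSO low control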
# CHOP inh: inhibitors of CHOP induction in ER stress response | 220,000 tested, 3.8% active | inhibition, % at 10 µM | CHO-K1 CHOP-promoter luciferase, tunicamycin-induced, 15-18 h;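 active = compounds that reduced the stress-induced luciferase reporter signal by more than about 70% of percent inhibition, limit read from the data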;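 note: 0% = tunicamycin plus vehicle and 100% = wells without tunicamycin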
# 697 NFkB inh: lowers PMA/ionomycin-induced NF-kB signal in 697 B cells | 697 B-cell NF-kB luciferase reporter, 16 h | inhibition, % at 4 µM | 330,000 tested, 0.33% active; in the data active = inhibition above about 35%
# Gli-Sufu confirm: Gli-SUFU antagonism confirmation, single concentration; shares compounds with Gli-Sufu block; Sufu-KO-LIGHT cells, Gli luciferase reporter, luminescence; inhibition, % at 5 µM; AID 602428; 2,500 tested, 40% active;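 active = mean inhibition at 5 µM reaching about 45%, limit read from the data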;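 note: plate controls were DMSO-treated cells for no effect and wells lacking cells for full effect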
# Gli cytotox: cytotoxicity counter-screen for Gli-SUFU antagonists; shares compounds with Gli-Sufu block; Sufu-KO-LIGHT cells cytotoxicity, ATP luminescence; cytotoxicity, % at 5 µM; 2,500 tested, 32% active;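 active = mean cytotoxicity at 5 µM above about 25%, limit read from the data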;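 note: cells exposed to compound overnight for roughly 16 to 18 hours; plate controls were DMSO wells with cells for no effect and medium without cells for full effect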
# Wnt3a cs: Wnt3a reporter inhibition counter-screen; shares compounds with Gli-Sufu block; Wnt-LIGHT cells, Wnt3a-driven luciferase reporter, luminescence; inhibition, % at 6.25 µM; 2,500 tested, 20% active; AID 651995;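 active = mean inhibition above about 25%, limit read from the data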
# Active calls of the source: *; · = not tested or not shown.
SMILES,Jurkat NFkB inh,XBP1 UPR activ,Gli-Sufu block,UPR CHOP act,CHOP inh,697 NFkB inh,Gli-Sufu confirm,Gli cytotox,Wnt3a cs
CC(=O)c1cccc(NC(=O)CSc2nc(=O)n(CCN3CCOCC3)c3c2CCCC3)c1,-24,1,22,1,·,16,·,·,·
CSc1ncccc1C(=O)NNc1cc(Cl)ccc1Cl,-16,-3,7,-1,·,17,·,·,·
CCCCCN(C(=O)CCC(=O)OCC(=O)NCc1cccc(OC)c1)c1c(N)n(CCCC)c(=O)[nH]c1=O,18,0,6,-2,·,-7,·,·,·
O=C(Nc1ccccc1Oc1cccnc1)C1CCCN(Cc2ccccc2O)C1 (stereo not drawn),5,-9,51,-1,·,3,14,28*,-12
CCOC(=O)c1ccccc1NC(=O)Nc1ccc(OC)c(OC)c1,1,-1,62*,0,15,17,17,13,3
COC(=O)[C@@]12CCCCN1[C@H](c1ccc(-c3ccccc3)cc1)[C@@H]1C(=O)N(C)C(=O)[C@@H]12,7,-4,83*,-2,·,-3,26,1,25*
NC(=O)CC(NC(=O)c1ccc(Br)cc1)c1ccc(N2CCCCCCC2)c([N+](=O)[O-])c1 (stereo not drawn),29,0,60*,0,·,4,36,17,-108
COc1ccccc1OCC(=O)Nc1ccc(C(N)=O)cc1,9,1,69*,0,-2,11,27,4,4
Cc1cc(S(=O)(=O)N2CCOCC2)ccc1OCC(=O)NCCCn1ccnc1,0,-2,-8,-1,·,-9,·,·,·
COc1ccc(S(=O)(=O)N(C)c2ccc(C(=O)Nc3cccnc3)cc2)cc1,17,-6,2,-1,·,24,·,·,·
O=C(N/N=C/c1cc(Cl)ccc1O)c1ccc(Br)cc1,·,·,76*,·,80*,·,59*,29*,58*
Cc1cc2cc(CNC(=O)c3ccc(C)c([N+](=O)[O-])c3)ccc2[nH]1,7,-2,58*,0,24,17,29,26*,-62
O=C(NC(=O)c1c(Cl)cccc1Cl)Nc1ccc(Oc2cccnc2)nc1,-28,-4,-7,1,9,-7,·,·,·
CC[n+]1c(/C=C/N(C)c2ccccc2)oc2ccc(Cl)cc21,-2,-1,79*,1,7,-32,83*,27*,39*
CC(C)(C)n1nc2c(c1NC(=O)c1ccc([N+](=O)[O-])cc1)CS(=O)(=O)C2,0,-10,13,2,·,-14,·,·,·
CCc1cc2c(C)ccc(C)c2nc1SCC(=O)Nc1c(C)[nH]c(=O)[nH]c1=O,12,1,-7,6,9,-16,·,·,·
O=C1CN(C(=O)c2ccc(Br)o2)C(c2ccc(F)cc2)c2cc(Cl)ccc2N1 (stereo not drawn),-10,0,8,-2,69,-24,·,·,·
COc1cccc(-c2cc(C(=O)Nc3cc(C)nn3-c3ccccc3)no2)c1,2,3,3,-1,62,-14,·,·,·
CC(C)Cn1c(N)c(C(=O)COC(=O)C2Cc3ccccc3CN2S(C)(=O)=O)c(=O)n(C)c1=O (stereo not drawn),13,-4,56*,2,·,-1,61*,31*,8
COc1ccc(-c2cc(C(=O)NCCN3CCOCC3)no2)cc1OC,13,0,-5,0,·,14,·,·,·
Cc1cccc(NC(=O)CSc2nc(C3CC3)nc3ccccc23)c1,14,1,-40,3,·,-3,·,·,·
COc1ccc2c(COC(=O)c3ccc(C)c(S(=O)(=O)N4CCOCC4)c3)cc(=O)oc2c1,·,·,-3,·,·,·,·,·,·
C[C@@H]1CN([C@H](C)CO)C(=O)Cc2cc(NC(=O)Nc3ccccc3)ccc2O[C@@H]1CN(C)Cc1ccc2c(c1)OCO2,-14,-2,16,1,·,-2,·,·,·
Cc1ccc(Sc2cnccc2C#N)cc1,18,1,-2,-2,·,-18,·,·,·
COCCCNC(=S)N1CCN(S(=O)(=O)c2ccc(OC)cc2)CC1,9,-2,69*,0,8,20,11,16,-6
SMILES,Jurkat NFkB inh,XBP1 UPR activ,Gli-Sufu block,UPR CHOP act,CHOP inh,697 NFkB inh,Gli-Sufu confirm,Gli cytotox,Wnt3a cs
O=C(N/N=C/c1ccc([N+](=O)[O-])s1)c1ccncc1,26,3,17,0,-28,1,·,·,·
CC(=O)NCCC(=O)Nc1nc(-c2cccs2)c(-c2cccs2)s1,6,3,50,4,17,-19,22,6,-3
CSc1nc(N)nc(SCC(=O)C23CC4CC(CC(C4)C2)C3)c1C#N,-15,3,5,0,56,-14,·,·,·
CC#CC[N+](C)(C)CCCCCCCCCC,32,-5,68*,-1,-5,9,79*,43*,35*
Cc1cccc[n+]1CC(=O)/C=C1\N(C)c2ccccc2C1(C)C,43,2,63*,-1,14,2,61*,24,31*
O=C1C(=O)c2ccccc2C(O)=C1c1ccccc1F,3,1,12,-1,26,11,·,·,·
CCC(=O)NC1CCN(C(=S)NC)CC1,1,-2,57*,1,13,15,6,5,-22
c1ccc(-c2cn(-c3ccccc3)c3[n+]2CCCS3)cc1,8,0,68*,1,16,-20,69*,33*,33*
BrC(=C\c1ccccc1)/C=N/Nc1nc2ccccc2[nH]1,-13,3,51,4,13,-35,-11,3,-142
CCOc1ccc(NC(=O)CCNC(=O)C2CCN(S(=O)(=O)c3ccccc3)CC2)cc1,4,-2,57*,2,·,-13,14,26*,-26
COc1ccccc1Oc1ccc2c(c1)C(=O)N(c1cccc3ncccc13)C2=O,·,·,4,·,63,·,·,·,·
